# Measurements as given in ChEMBL document CHEMBL1123966, “Ring-substituted [1,2-bis(4-hydroxyphenyl)ethylenediamine]dichloroplatinum (II) complexes: compounds with a selective effect on the hormone-dependent mammary carcinoma” (1988).
# “And” between values parts separate entries of the source, which are not always exact repeats. Equal values may be shown once.
# Columns and labels:
# MDA-MB-231 [1] = assay: Cell growth inhibition in hormone independent MDA-MB-231 breast cancer cells; type: functional, cell-based; details: Homo sapiens
# [2] = Cell growth inhibition MXT-ER- breast cancer cells at a dose of 10.9 mg/kg; type: functional, organism-based; parameters: dose 10.9 mg/kg; details: Mus musculus, Cancer cell lines
# In short: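 Hormone-independent MXT mammary carcinoma (ER−) in mice. Equimolar doses (2 × 10⁻⁵ M/kg) were given sc three times a week (Mon, Wed, Fri) in polyethylene glycol 400/H₂O (1:1), or in olive oil for some agents. Median tumor area was measured at the end of a 2-week therapy and expressed as T/C %.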
# Mus musculus [3] = assay: Median tumor weight of MXT (mammary carcinoma) ER+ determined at the end of 6 week therapy at a dose of 10.9 mg/kg; type: functional, organism-based; parameters: dose 10.9 mg/kg
# In short: (§1)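 Hormone-dependent MXT mammary carcinoma (ER+) model. Equimolar doses (2 × 10⁻⁵ M/kg) were given sc three times weekly (Mon, Wed, Fri) as a solution or suspension in polyethylene glycol 400/H₂O (1:1); some agents were given in olive oil. Median tumor weight was taken at the end of 6 weeks of therapy and given as T/C %. Significance was tested by the Wilcoxon-Mann-Whitney U test.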
# MCF7S [4] = assay: Incorporation of [3H]- thymidine in hormone dependent MCF-7 breast cancer cells; type: functional, cell-based; details: Homo sapiens
# Mus musculus [5] = assay: Uterotrophic effect in BDF1 mouse at a dose of 10.9 mg/kg; type: functional, organism-based; parameters: dose 10.9 mg/kg; details: Uterus
# In short: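 Uterus of BDF1 mice in the MXT ER+ study. Equimolar dosing at 2 × 10⁻⁵ M/kg, sc in PEG 400/H₂O 1:1 three times a week (Mon/Wed/Fri). Uterine response = [uterus dry weight (mg)/body weight (g)] × 100, determined after 6 weeks of therapy; U test.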
# MDA-MB-231 [6] = assay: Incorporation of [3H]- thymidine in hormone independent MDA-MB-231 breast cancer cells; type: functional, cell-based; details: Homo sapiens
# MDA-MB-231 [7] = assay: Incorporation of [3H]- thymidine into hormone independent MDA-MB-231 breast cancer cells; type: functional, cell-based; details: Homo sapiens
# Mus musculus [8] = species on record: Mus musculus; assay: Uterotrophic effect in BDF1 mouse measured as([weight of uterus (mg)/body weight (g)] *100); type: functional
# In short: (§2)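 Female BDF1 mice carrying MXT ER+ mammary carcinoma were dosed in olive oil, sc, three times a week, for 6 weeks. At the end of therapy, uterotropic effect = [uterus dry weight (mg)/body weight (g)] × 100, given as mean ± SD and as T/C % versus control. Significance was by the U test.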
# [9] = Cell growth inhibition MXT-ER+ breast cancer cells at a dose of 10.9 mg/kg; type: functional, organism-based; parameters: dose 10.9 mg/kg; details: Mus musculus, Cancer cell lines; in short: as §1
# MCF7S [10] = assay: Cell growth inhibition in hormone dependent MCF 7 breast cancer cells; type: functional, cell-based; details: Homo sapiens
# Rattus norvegicus [11] = species on record: Rattus norvegicus; assay: Percent change of tumor area at 28 day of therapy at a dose of 1.9 mg in DMBA - induced hormone dependent mammary carcinoma in rat; type: functional
# In short: (§3)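 DMBA-induced, hormone-dependent mammary carcinoma in Sprague-Dawley rats. Dose is per kg body weight per day, given three times a week, sc, as suspension or solution in polyethylene glycol 400/H2O 1:1, for 4 weeks. Tumors were counted at start (B) and as new tumors (NT). Outcomes were scored as % complete remission (not palpable), partial remission, no change and progression, with % change in tumor area.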
# [12] = Cell growth inhibition of MXT-ER+ breast cancer cells at a dose of 0.6 mg/kg (1.5*10e-6 M/kg); type: functional, organism-based; parameters: dose 0.6 mg/kg; details: Mus musculus, Cancer cell lines
# In short: (§4)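 MXT mammary carcinoma (hormone-dependent, ER+) in BDF1 mice. Doses given in olive oil, sc, three times a week, for 6 weeks. Median tumor weight was measured at the end of therapy and expressed as T/C %. Significance was by the Wilcoxon-Mann-Whitney U test.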
# [13] = Median tumor weight of MXT ER+ (mammary carcinoma) determined at the end of 6 week therapy at a dose of 0.6 mg/kg (1.5*10e-6 M/kg); type: functional, Mus musculus; in short: as §4
# Mus musculus [14] = assay: Uterotrophic effect in BDF1 mouse at a dose of 1.8 mg/kg (4.6 *10e-6 M/kg); type: functional, Uterus; in short: as §2
# Rattus norvegicus [15] = species on record: Rattus norvegicus; assay: No. of tumors at the beginning of the test at dose of 1.9 in DMBA - induced, hormone dependent mammary carcinoma in 8 rat; type: functional; in short: as §3
# [16] = Cell growth inhibition of MXT-ER+ breast cancer cells at a dose of 1.8 mg/kg (4.6 *10e-6 M/kg); type: functional, organism-based; parameters: dose 1.8 mg/kg; details: Mus musculus, Cancer cell lines; in short: as §4
# [17] = Median tumor weight of MXT ER+ determined at the end of 6 week therapy at a dose of 0.6 mg/kg (1.5*10e-6 M/kg); type: functional, Mus musculus; in short: as §4
# Rattus norvegicus [18] = species on record: Rattus norvegicus; assay: No. of tumors occurring at a dose of 1.9 mg in DMBA - induced hormone dependent mammary carcinoma in rat; type: functional; in short: as §3
# Rattus norvegicus [19] = species on record: Rattus norvegicus; assay: Percent change of in body weight at 7 day of therapy at a dose of 1.9 mg in DMBA - induced hormone dependent mammary carcinoma in rat; type: functional
# Rattus norvegicus [20] = species on record: Rattus norvegicus; assay: Percent of tumors with progression at a dose of 1.9 mg in DMBA - induced hormone dependent mammary carcinoma in rat; type: functional; in short: as §3
# Rattus norvegicus [21] = species on record: Rattus norvegicus; assay: Percent of tumors with no change at a dose of 1.9 mg in DMBA - induced hormone dependent mammary carcinoma in rat; type: functional; in short: as §3
# Mus musculus [22] = assay: Uterotrophic effect in BDF1 mouse at a dose of 0.6 mg/kg (1.5*10e-6 M/kg); type: functional, Uterus; in short: as §2
# [23] = Cell growth inhibition of MXT-ER+ breast cancer cells at a dose of 5.3 mg/kg ([…]); type: functional, organism-based; parameters: dose 5.3 mg/kg; details: Mus musculus, Cancer cell lines; in short: as §4
# Rattus norvegicus [24] = species on record: Rattus norvegicus; assay: Percent of tumors with complete remission at a dose of 1.9 mg in DMBA - induced, hormone dependent mammary carcinoma in rat; type: functional; in short: as §3
# [25] = Median tumor weight of MXT ER+ determined at the end of 6 week therapy at a dose of 5.3 mg/kg (1.4*10e-5 M/kg); type: functional, Mus musculus; in short: as §4
# Rattus norvegicus [26] = species on record: Rattus norvegicus; assay: Percent of tumors with partial remission at a dose of 1.9 mg in DMBA - induced, hormone dependent mammary carcinoma in rat; type: functional; in short: as §3
compound,measurement,setting,value
meso-4-PtCl2(2-F),ED50,MDA-MB-231 [1],1500 nM
same,T/C,MDA-MB-231 [1],21%
same,T/C,[2],60%
same,Med tumor weight,Mus musculus [3],143 mg
same,ED50,MCF7S [4],1500 nM
same,T/C,MCF7S [4],16%
same,T/C,Mus musculus [5],100%
same,T/C,MDA-MB-231 [6],12%
same,ED50,MDA-MB-231 [7],900 nM
same,Effect,Mus musculus [8],89.9
same,T/C,[9],30%
same,ED50,MCF7S [10],4800 nM
same,T/C,MCF7S [10],49%
NC(c1c(Cl)cc(O)cc1Cl)C(N)c1c(Cl)cc(O)cc1Cl (stereo not given),Change,Rattus norvegicus [11],154%
same,T/C,[12],< 18%
same,Med tumor weight,[13],91.5 mg
same,T/C,Mus musculus [14],239%
same,No. of tumors,Rattus norvegicus [15],26
same,T/C,[16],< 12%
same,Med tumor weight,[17],62.5 mg
same,No. of tumors,Rattus norvegicus [18],3
same,Change,Rattus norvegicus [19],-1.5%
same,Tumors,Rattus norvegicus [20],78%
same,Tumors,Rattus norvegicus [21],7%
same,T/C,Mus musculus [22],<158%
same,T/C,[23],< 12%
same,Tumors,Rattus norvegicus [24],11%
same,Effect,Mus musculus [8],134 and 201
same,Med tumor weight,[25],61 mg
same,Tumors,Rattus norvegicus [26],4%
